For one series, the system named is Staphylococcus aureus. The experiment in a line: Antibacterial activity against […] Staphylococcus aureus ATCC 29213 after 16 hrs by spectrophotometric analysis. It counts as functional. To be noted: ATCC 29213, 16 h.
Series [1] has as its target T1, Cell division protein FtsZ (Staphylococcus aureus) (UniProt P0A031).
T1 sequence (whole entry): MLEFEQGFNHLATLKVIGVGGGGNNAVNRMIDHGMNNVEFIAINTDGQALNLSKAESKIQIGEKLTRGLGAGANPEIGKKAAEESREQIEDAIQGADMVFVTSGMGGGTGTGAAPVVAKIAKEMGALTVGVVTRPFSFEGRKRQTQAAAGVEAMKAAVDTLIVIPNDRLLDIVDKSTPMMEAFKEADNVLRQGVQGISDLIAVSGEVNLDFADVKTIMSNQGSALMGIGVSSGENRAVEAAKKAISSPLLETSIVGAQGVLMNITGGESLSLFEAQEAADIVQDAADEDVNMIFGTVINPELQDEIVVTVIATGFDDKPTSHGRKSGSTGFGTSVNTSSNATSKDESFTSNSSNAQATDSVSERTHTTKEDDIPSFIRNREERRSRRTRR
The experiment in a line: Inhibition of Staphylococcus aureus FtsZ assessed as increase in cell volume at 0.5 ug/ml after overnight incubation by phase-contrast light microscopic analysis. The essentials: (§1)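 S. aureus grown overnight with compound at levels starting from the previously determined MIC. Untreated cultures served as negative control. Examined by phase-contrast microscopy at 630×.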

Series [2] is described as follows: Cytotoxicity against human MRC5 cells assessed as reduction in cell viability after 24 hrs by MTT assay. It counts as toxicity, cell-based. The conditions noted are these: mrc5, 24 h. In short, it runs like this:
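MRC-5 lung fibroblasts (DMEM, 10% heat-inactivated calf serum, 37 °C, 5% CO₂) at 10⁴ cells/well were exposed 24 h to twofold serial dilutions in DMEM. Then 1 mg/ml MTT in serum-free DMEM for 3 h, DMSO solubilisation, A570. Cytotoxicity % = 100 − (sample OD/untreated OD) × 100; TD₅₀/TD₉₀ are concentrations cutting viability 50/90%.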
For orientation: Tetrazolium assays rely on reduction of a dye to a coloured formazan, in cell work by metabolically active cells.

The nature of series [3]: Therapeutic index, ratio of TD90 for human MRC5 cells to MBC for […] Staphylococcus aureus ATCC 29213. It counts as cell-based. To be noted: read-out: TI. The essentials: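 Ratio of TD₉₀ (MTT assay on MRC-5, 24 h exposure) to MBC against MRSA ATCC 29213 (LB tube assay, wash-out and overnight regrowth by OD600).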
Series [4] concerns the target T1, Cell division protein FtsZ (Staphylococcus aureus). The series can be described thus: Inhibition of Staphylococcus aureus FtsZ assessed as cellular desegregation at 0.5 ug/ml after overnight incubation by phase-contrast light microscopic analysis. In short, it runs like this:
as §1

Series [5] has the same target. The experiment in a line: Inhibition of Staphylococcus aureus FtsZ assessed as bacterial swelling at 0.5 ug/ml after overnight incubation by phase-contrast light microscopic analysis. In short, it runs like this:
as §1

Values after ≈ are worked out from the molar mass of the structure shown. Active and inactive are the calls of the source.

One may read the MBC as the smallest concentration meeting the test's criterion for killing. Low readings indicate greater bactericidal potency, high ones weaker bactericidal potency. The term MIC denotes the least concentration at which growth counts as inhibited. The low end stands for a more susceptible organism, the high end for a less susceptible organism. Turning to `NC(=O)c1c(F)ccc(OCC2CCc3ccccc3O2)c1F` (configuration not stated), in the series on Staphylococcus aureus, the MBC turned out to be 5 µg/mL (≈ 15.7 µM) and 5 µg/mL (≈ 15.7 µM) was the least that counted as inhibitory (MIC).
`NC(=O)c1c(F)ccc(OCC2CCc3ccccc3C2)c1F` (configuration not stated) yielded an MIC in the series with Staphylococcus aureus greater than 100 µg/mL.
In the case of `N#Cc1ccc2c(c1)OC(COc1ccc(F)c(C(N)=O)c1F)CO2` (configuration not stated), in the series on Staphylococcus aureus, the MBC worked out at 2.5 µg/mL (≈ 7.22 µM) and the MIC came to 1.25 µg/mL (≈ 3.61 µM).
For `NC(=O)c1c(F)ccc(OCc2ccc3c(c2)OCCO3)c1F`, in that order: 100 µg/mL (≈ 311 µM) and 100 µg/mL (≈ 311 µM).
With `C#Cc1ccc2c(c1)OC(COc1ccc(F)c(C(N)=O)c1F)CO2` (configuration not stated), the inhibition result in series [1], in series [4] and in series [5] was “Active” in each case. Besides, in series [2], the TD90 was 400 µg/mL. The MBC against Staphylococcus aureus was 0.625 µg/mL (≈ 1.81 µM). Further, inhibition of growth in the series with Staphylococcus aureus (MIC) required 0.313 µg/mL (≈ 0.906 µM). In series [3], the selectivity ratio came to 640.
In turn, `NC(=O)c1c(F)ccc(OC(CO)COc2ccccc2)c1F` (configuration not stated) showed an MIC in the series with Staphylococcus aureus greater than 100 µg/mL.
For `NC(=O)c1c(F)ccc(OCC2COc3ccccc3C2)c1F` (configuration not stated), in the series on Staphylococcus aureus, the MBC came out at 100 µg/mL (≈ 313 µM) and the MIC amounted to 100 µg/mL (≈ 313 µM).
`NC(=O)c1c(F)ccc(OCC2COc3ccc(N)cc3O2)c1F` (configuration not stated): in the series on Staphylococcus aureus, the MBC was found to be 100 µg/mL (≈ 297 µM) and the lowest concentration to inhibit growth (MIC) was 100 µg/mL (≈ 297 µM).
In the series with Staphylococcus aureus, `NC(=O)c1c(F)ccc(OCC2COc3ccc(C(F)(F)F)cc3O2)c1F` (configuration not stated) came in with an MBC of 2.5 µg/mL (≈ 6.42 µM) and an MIC of 2.5 µg/mL (≈ 6.42 µM).
With `NC(=O)c1c(F)ccc(OCC2COc3ccc(Br)cc3O2)c1F` (configuration not stated), the TD90 in series [2] was greater than 800 µg/mL. For the same molecule, in the series on Staphylococcus aureus, the MBC stood at 0.625 µg/mL (≈ 1.56 µM) and the MIC came out at 0.625 µg/mL (≈ 1.56 µM). Also, the selectivity ratio in series [3] is greater than 1280.
Take `NC(=O)c1c(F)ccc(OCC2COc3ccc(F)cc3O2)c1F` (configuration not stated): in the series on Staphylococcus aureus, the MBC was 2.5 µg/mL (≈ 7.37 µM) and inhibition of growth (MIC) required 2.5 µg/mL (≈ 7.37 µM).

Source of the values: ChEMBL document CHEMBL3856196, “3-(Benzodioxan-2-ylmethoxy)-2,6-difluorobenzamides bearing hydrophobic substituents at the 7-position of the benzodioxane nucleus potently inhibit methicillin-resistant Sa and Mtb cell division” (Eur J Med Chem, 2016).
